Tn7 DDE FP – inhibitors of Tn7 peptide binding to human fibrin DD(E); inhibition, % at 8.3 µM; 370,000 compounds, 0.13% hits; FP displacement of FITC-Tn7 peptide from fibrin DD(E); 0% = median of compound wells per plate;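 active means inhibition above the mean of compounds falling within the control limits plus 3 SD of them, cut at about 14% in these data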
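Assay system: Human clot-derived fibrin DD(E) complex | Buffer or medium: Tris/NaCl/CaCl2 buffer, pH 7.8 | Repeats: One replicate per compound | Benchmarks: Aha-Tn7 high control | Measure: % inhibition scaled between sample-field median and high-control FP | Schedule: 10 min plus 3 h, room temperature | Signal: Fluorescence polarization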
ABCB1 inh – inhibitors of human ABCB1 transporter, ABCG2 counter-screen; CCRF-Adr cells, JC-1 efflux, flow cytometry; AID 1326; inhibition, % at 6.6 µM; 190,000 compounds, 0.067% hits; in the data active means inhibition above about 40%;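 further: higher value means more JC-1 retained so stronger ABCB1 efflux block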
ABCG2 block – blocks JC-1 efflux by human ABCG2 transporter | Q9UNQ0 | IgMXP3 cells, flow cytometry | inhibition, % at 6.6 µM | 190,000 compounds, 0.1% hits | AID 1325;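 active means inhibition above 80%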
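Incubation: cells with compound and JC-1, 10 min at 25 °C, rotating, no wash / Test system: IgMXP3 (ABCG2) plus far-red-tagged CCRF-Adr (ABCB1) cells / Compound dosing: one concentration, 6.6 µM final / Also added: JC-1 fluorescent substrate / Evaluation: efflux inhibition in percent versus controls / Detection: flow cytometry, 530 nm JC-1 signal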
Tn6 DDE FP – DD(E)-Tn6 binding inhibition, primary FP screen | 370,000 compounds, 0.21% hits | P02675 | AID 720509 | Fibrin DD(E) TRITC-Tn6 fluorescence polarization displacement | inhibition, % at 8.3 µM;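 active means inhibition above a per-campaign cutoff: mean of compounds within control limits plus 3 SD, cut at about 15% in these data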
Insulin prom up – MIN6 insulin promoter up-regulation | z-score at 5 µM | MIN6 insulin promoter-GFP reporter, high-content imaging; hits give high values | 190,000 compounds, 0.3% hits | AID 1625;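 active means z-score above 3 at 5 µM with at least 500 cells counted in the well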
GRK2 aptamer HTS – inhibitors of human GRK2 displacing RNA aptamer; 330,000 compounds, 0.59% hits; inhibition of aptamer binding, % at 10 µM; bead flow cytometry, FAM-aptamer displacement from GRK2; P25098;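 active means inhibition of aptamer binding above 40%, roughly 3 SD of noise, on plates passing a quality check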;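 further: median bead fluorescence of bound FAM aptamer so fluorescent compounds give negative values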
GRK2 inh confirm – confirmation of human GRK2 inhibitors displacing RNA aptamer; 2,000 compounds, 4% hits; bead-bound GRK2, FAM-aptamer displacement, flow cytometry; AID 504451; shares compounds with GRK2 aptamer HTS; aptamer displacement, % at 10 µM;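 active means aptamer displacement above 40%, near three times the noise of non-fluorescent compounds, on plates passing quality checks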;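 further: negative values mostly reflect intrinsic compound fluorescence rather than true enhancement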
Aptamer quench 1 – quenches fluorescent RNA aptamer, GRK2 hit artifact | 110 tested, under 10 active | AID 504521 | fluorescence change (kMESF span), kMESF (concentration not given with the values) | shares compounds with GRK2 aptamer HTS | Fluorescent RNA aptamer beads, quenching, flow cytometry; hits give high values;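 active means compounds whose bead fluorescence drops by more than 37 kMESF across the dose range, marking them as dye quenchers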
Aptamer quench SP – counter-screen for GRK2 aptamer inhibitors: fluorescent aptamer quenchers; AID 504580; Carboxyfluorescein RNA aptamer on beads, flow cytometry quenching; hits give low values; shares compounds with GRK2 aptamer HTS; fluorescence response (% of DMSO), % at 10 µM; 2,000 tested, under 10 active;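 active means compounds that quench the bead-bound fluorescent RNA probe, cutting fluorescence to under half of the solvent control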;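 further: counterscreen run without GRK2 so only probe quenching by compound is measured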
GRK2 CP2 – confirmation of human GRK2 inhibitors binding RNA aptamer site | shares compounds with GRK2 aptamer HTS | bead-bound GRK2, FAM-aptamer displacement, flow cytometry | inhibition of aptamer binding, % at 10 µM | 360 tested, under 10 active | AID 504782;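 active means inhibition of aptamer binding above 40%, about triple the noise seen with nonglowing compounds, on plates passing quality control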;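 further: negative values mostly come from compounds that fluoresce themselves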
FAM quench SP – counter-screen for GRK2 binding hits: quenchers of fluorescent RNA aptamer | shares compounds with GRK2 aptamer HTS | carboxyfluorescein RNA aptamer beads, flow cytometry quenching; hits give low values | fluorescence response vs DMSO, % at 10 µM | 360 tested, under 10 active | AID 588494;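 active means response vs DMSO under 50%, meaning signal dropped by over half, treated as fluorescence quencher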;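 further: labelled aptamer on streptavidin beads without GRK2 as a quench counter-screen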
Numbers stand for hits; - = inactive; . = no result given. Hits are enriched below; roughly 0.99% of the tested compounds scored in any of these assays.

SMILES	Tn7 DDE FP	ABCB1 inh	ABCG2 block	Tn6 DDE FP	Insulin prom up	GRK2 aptamer HTS	GRK2 inh confirm	Aptamer quench SP	others
CCc1cccc(C)c1NC(=O)CC1Oc2ccc(C)cc2NC1=O (centres undefined)	-	.	.	-	.	49	.	.	GRK2 CP2=-;FAM quench SP=-
NS(=O)(=O)c1ccc(S(=O)(=O)N2CCCC2)cc1	-	-	-	-	-	-	.	.
O=C(C1CCCC1)N1CCN(S(=O)(=O)c2cccc(Cl)c2Cl)CC1	-	.	.	-	.	68	-	-
O=C(COC(=O)CNC(=O)c1ccccc1)Nc1nnc(-c2ccccc2)o1	-	.	.	-	.	-	-	-
COC(OC)c1ccnc(-c2ccc(OC(=O)c3ccc(F)cc3)cc2)n1	-	-	-	-	-	59	-	-
COc1ccc(CCNC(=O)c2cnn(-c3ccccc3)c2N)cc1OC	-	.	.	-	.	.	.	.
O=C(Nc1ccc(F)cc1)c1ccc(C(=O)N2CCOCC2)cc1	-	.	.	-	.	.	.	.
CCOc1ccc(CCNC(=O)C2CCCCC2)cc1OCC	-	.	.	-	.	.	.	.
CC(C)C[C@H]1COc2cccc(F)c2S(=O)(=O)N1Cc1cn(Cc2ccc(Cl)cc2)nn1	-	.	.	-	.	.	.	.
O=C(Nc1ccc(F)cc1)N1CCN(c2ncccn2)CC1	-	-	-	-	-	94	-	-
CCc1ccccc1-c1cc(C(=O)OC)c2n(c1=O)CCC2	-	.	.	-	.	.	.	.
CCOC(=O)CSc1nnc(CSc2nc3sc4c(c3c(=O)[nH]2)CCC4)n1C	-	-	-	-	-	67	-	-
COc1ccc(-n2nc(C(=O)NCC(=O)NC(C)C)c3ccccc3c2=O)c(OC)c1	-	.	.	-	.	-	.	.
CC1CCN(CC(O)COCCOc2ccc(Br)cc2)CC1 (centres undefined)	-	-	-	-	-	-	.	.
Cn1c(CSCc2ccc(F)cc2)nnc1SCC(=O)Nc1nccs1	-	-	-	-	-	-	.	.
O=C(O)c1ccccc1-c1ccc(/C=c2\sc3nc4cc(Br)cnc4n3c2=O)o1	.	-	-	.	-	99	90	-	Aptamer quench 1=-
C/C(=N\Nc1nc2ccccc2[nH]1)c1ccc(N2CCOCC2)cc1	-	-	-	-	-	52.0	-	-
C=C(C)C(=O)Nc1cccc(C2=NOC3(C2)C[C@@H](C(N)=O)N(C(=O)/C=C/C=C/C)C3)c1 (some centres undefined)	-	.	.	-	-	92.0	82.5	-	Aptamer quench 1=-
Nn1c(SCC(=O)NC2CCCCC2)nnc1-c1cc(-c2ccc(F)cc2)n[nH]1	-	.	.	-	.	.	.	.
COC(=O)C1=C(C)N=c2s/c(=C/c3cccs3)c(=O)n2C1c1cccs1 (centres undefined)	-	-	-	-	-	56.0	-	-
COc1ccc(OCC(=O)Nc2ccc(S(=O)(=O)Nc3nc(C)cc(C)n3)cc2)cc1	-	-	-	-	-	-	.	.
COc1ccc(CNC(=O)CN2CCN(c3ccc(F)cc3)CC2)cc1	-	.	.	-	.	-	.	.
CC(CNc1ccccc1O)C(=O)O (centres undefined)	-	-	-	-	-	62	.	.	GRK2 CP2=-;FAM quench SP=-
Cc1cc(C(F)(F)F)nc(SCC(=O)NC2CC3CCC2C3)n1 (centres undefined)	-	-	-	-	.	53	-	-

High-throughput results from PubChem BioAssay.
